From ChEMBL document CHEMBL1143334, “Peri-substituted hexahydro-indolones as novel, potent and selective human EP3 receptor antagonists” (Bioorg Med Chem Lett, 2009)
Activity calls are given as the source filed them. No cut-off for these calls is given here.

How the values were obtained:
[1] = Metabolic stability in human liver microsomes after 30 mins; format: ADME, Microsome; conditions: read-out: Stability
Summary of the method: (§1)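 Compound was incubated 30 min with liver microsomes from each species. Percent parent remaining was measured by LC/MS/MS.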

Homo sapiens [2] = species: Homo sapiens; experiment: Selectivity of human EP1 receptor over human EP3 receptor
Homo sapiens [3] = species: Homo sapiens; experiment: Selectivity of human FP receptor over human EP3 receptor
[4] = biological target: Prostaglandin E2 receptor EP4 subtype (Homo sapiens, UniProt P35408); experiment: Binding affinity to human EP4 receptor by radioligand binding assay
Prostaglandin E2 receptor EP4 subtype, sequence (P35408 whole entry): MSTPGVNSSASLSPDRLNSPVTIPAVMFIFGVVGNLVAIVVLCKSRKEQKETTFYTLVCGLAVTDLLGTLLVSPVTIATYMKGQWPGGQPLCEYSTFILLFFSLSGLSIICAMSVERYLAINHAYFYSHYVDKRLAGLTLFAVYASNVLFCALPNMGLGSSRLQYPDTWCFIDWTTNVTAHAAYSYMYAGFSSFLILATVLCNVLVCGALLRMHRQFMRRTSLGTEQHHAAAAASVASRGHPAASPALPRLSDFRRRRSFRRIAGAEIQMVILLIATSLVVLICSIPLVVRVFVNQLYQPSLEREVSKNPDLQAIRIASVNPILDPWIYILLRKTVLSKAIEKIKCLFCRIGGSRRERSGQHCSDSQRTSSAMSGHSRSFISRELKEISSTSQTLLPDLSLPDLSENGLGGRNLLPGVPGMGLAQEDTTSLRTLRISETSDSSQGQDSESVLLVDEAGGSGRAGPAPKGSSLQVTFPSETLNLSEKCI

[5] = biological target: Prostaglandin F2-alpha receptor (Homo sapiens, UniProt P43088); experiment: Binding affinity to human FP receptor by radioligand binding assay
Prostaglandin F2-alpha receptor, sequence (P43088 whole entry): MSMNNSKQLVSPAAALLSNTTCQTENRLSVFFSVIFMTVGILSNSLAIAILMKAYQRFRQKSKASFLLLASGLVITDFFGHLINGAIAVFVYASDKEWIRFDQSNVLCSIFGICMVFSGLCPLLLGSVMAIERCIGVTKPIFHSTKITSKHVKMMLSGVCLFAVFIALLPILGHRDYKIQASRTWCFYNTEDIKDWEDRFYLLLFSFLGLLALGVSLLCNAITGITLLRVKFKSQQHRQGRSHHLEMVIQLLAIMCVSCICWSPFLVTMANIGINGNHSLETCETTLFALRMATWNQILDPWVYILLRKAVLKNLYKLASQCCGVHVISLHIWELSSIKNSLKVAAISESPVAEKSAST

[6] = biological target: T1, Prostaglandin E2 receptor EP3 subtype (Homo sapiens, UniProt P43115); experiment: Displacement of [3H]PGE2 from human EP3 receptor
T1 sequence (P43115 whole entry): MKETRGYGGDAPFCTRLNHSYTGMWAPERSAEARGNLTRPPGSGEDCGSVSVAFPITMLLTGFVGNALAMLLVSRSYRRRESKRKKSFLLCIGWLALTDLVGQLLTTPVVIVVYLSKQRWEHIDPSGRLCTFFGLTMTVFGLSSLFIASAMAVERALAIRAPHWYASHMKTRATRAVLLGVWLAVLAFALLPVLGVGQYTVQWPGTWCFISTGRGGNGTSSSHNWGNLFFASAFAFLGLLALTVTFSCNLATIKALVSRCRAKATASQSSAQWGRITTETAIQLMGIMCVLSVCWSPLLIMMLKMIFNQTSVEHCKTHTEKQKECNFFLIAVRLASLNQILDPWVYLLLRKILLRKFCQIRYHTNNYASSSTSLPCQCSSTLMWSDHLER
Summary of the method: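 Displacement of [3H]-PGE2 from human EP3 receptor membrane preparations was run in buffer. IC50 values come from at least three experiments each.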

[7] = biological target: T2, Prostaglandin E2 receptor EP2 subtype (Homo sapiens, UniProt P43116); experiment: Binding affinity to human EP2 receptor by radioligand binding assay
T2 sequence (P43116 whole entry): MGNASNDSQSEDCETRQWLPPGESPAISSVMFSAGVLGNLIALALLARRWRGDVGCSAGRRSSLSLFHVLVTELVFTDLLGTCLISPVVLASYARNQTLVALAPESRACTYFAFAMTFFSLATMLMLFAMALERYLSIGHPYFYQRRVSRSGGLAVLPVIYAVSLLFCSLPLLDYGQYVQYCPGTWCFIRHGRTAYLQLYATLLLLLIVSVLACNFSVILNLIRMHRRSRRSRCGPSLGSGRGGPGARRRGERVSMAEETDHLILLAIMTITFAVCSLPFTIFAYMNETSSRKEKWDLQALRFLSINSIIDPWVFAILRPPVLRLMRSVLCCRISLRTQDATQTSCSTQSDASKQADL

[8] = Metabolic stability in rat liver microsomes after 30 mins; format: ADME, Microsome; conditions: read-out: Stability; summary of the method: as §1
Homo sapiens [9] = species: Homo sapiens; experiment: Selectivity of human EP4 receptor over human EP3 receptor
[10] = biological target: T3, Prostaglandin E2 receptor EP3 subtype (Homo sapiens) (UniProt P43115); experiment: Ratio of IC50 for human EP3 receptor in presence of 10% human serum to IC50 for human EP3 receptor in buffer
T3 sequence (whole entry): T1 sequence (P43115 whole entry)
Summary of the method: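 Displacement of [3H]-PGE2 from human EP3 membrane preparations was run both with 10% human serum and in buffer alone. Fold-shift is IC50 with serum divided by IC50 in buffer.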

[11] = biological target: T4, Prostaglandin E2 receptor EP1 subtype (Homo sapiens) (UniProt P34995); experiment: Binding affinity to human EP1 receptor at 20 uM by radioligand binding assay
T4 sequence (whole entry): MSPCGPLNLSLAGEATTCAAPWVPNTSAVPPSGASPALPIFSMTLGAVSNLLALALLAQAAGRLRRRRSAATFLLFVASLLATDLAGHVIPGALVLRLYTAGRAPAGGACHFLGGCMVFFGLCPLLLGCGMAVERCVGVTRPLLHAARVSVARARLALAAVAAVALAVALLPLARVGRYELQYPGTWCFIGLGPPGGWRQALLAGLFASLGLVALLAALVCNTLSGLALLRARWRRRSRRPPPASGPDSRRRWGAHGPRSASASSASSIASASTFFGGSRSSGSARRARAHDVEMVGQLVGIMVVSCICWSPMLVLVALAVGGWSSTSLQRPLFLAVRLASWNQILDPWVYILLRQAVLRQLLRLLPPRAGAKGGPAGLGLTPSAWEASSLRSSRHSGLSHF

Homo sapiens [12] = species: Homo sapiens; experiment: Selectivity of human EP2 receptor over human EP3 receptor
[13] = biological target: T2, Prostaglandin E2 receptor EP2 subtype; experiment: Binding affinity to human EP2 receptor at 20 uM by radioligand binding assay
[14] = biological target: T5, Prostaglandin E2 receptor EP1 subtype (Homo sapiens, UniProt P34995); experiment: Binding affinity to human EP1 receptor by radioligand binding assay
T5 sequence (P34995 whole entry): T4 sequence (whole entry)

[15] = biological target: T1, Prostaglandin E2 receptor EP3 subtype; experiment: Antagonist activity at human EP3 receptor expressed in CHO-K1 cells assessed as reversal of inhibition of forskolin-induced cAMP production; format: functional, cell-based
Summary of the method: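 CHO-K1 cells stably expressing human EP3 were exposed to increasing test compound concentrations for 10 min at 37 °C, with 5 μM forskolin plus 5 nM PGE2 present. Read-out was the block of PGE2's inhibition of the forskolin-induced cAMP rise, giving IC50.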

[16] = Metabolic stability in monkey liver microsomes after 30 mins; format: ADME, Macaca mulatta, Microsome; conditions: rhesus monkey, read-out: Stability; summary of the method: as §1
[17] = Aqueous solubility in 50 mM PSB buffer at pH 7.4 by HPLC analysis; format: physicochemical
Summary of the method: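 Samples were stirred overnight in 50 mM PSB buffer, pH 7.4, then filtered. Concentration was measured by HPLC against a 5-point standard curve, giving thermodynamic solubility.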

[18] = Metabolic stability in dog liver microsomes after 30 mins; format: ADME, Canis lupus familiaris, Microsome; conditions: read-out: Stability; summary of the method: as §1

Compound | remaining at 0.5 h [1] [%] | Selectivity ratio (Homo sapiens [2]) | Selectivity ratio (Homo sapiens [3]) | IC50 [4] [µM] | IC50 [5] [µM] | IC50 [6] [µM] | IC50 [7] [µM] | remaining at 0.5 h [8] [%] | Selectivity ratio (Homo sapiens [9]) | fold change (FC) [10] | Activity [11] | Selectivity ratio (Homo sapiens [12]) | Activity [13] | IC50 [14] [µM] | IC50 [15] [µM] | remaining at 0.5 h [16] [%] | solubility [17] [µg/mL] | remaining at 0.5 h [18] [%]
CC12CCCC(/C=C/C(=O)NS(=O)(=O)c3ccc(F)c(F)c3)=C1N(Cc1ccc(F)c(F)c1)C(=O)C2 (stereo not given) | 79 | > 1000 | > 1000 | 7.7 | 16.4 | 0.0094 | 2.3 | 82 | > 1000 | 3.2 | inactive | > 1000 | – | – | – | – | – | –
COc1cccc(CN2C(=O)CC3(C)CCCC(/C=C/C(=O)NS(=O)(=O)c4ccc(F)c(F)c4)=C23)c1 (stereo not given) | 76 | > 1000 | > 1000 | 7.5 | 6.4 | 0.0129 | – | 42 | > 1000 | 4.2 | – | > 1000 | inactive | 1.4 | – | – | – | –
CC12CCCC(/C=C/C(=O)NS(=O)(=O)c3cc(F)c(F)cc3F)=C1N(Cc1ccc(F)c(F)c1)C(=O)C2 (stereo not given) | 75 | > 1000 | > 1000 | 6.2 | 3.8 | 0.0077 | 13.9 | 89 | > 1000 | 9.3 | inactive | > 1000 | – | – | 0.0035 | 54 | > 3000 | 87
